Results as given in ChEMBL document CHEMBL3352499, “One pot three components microwave assisted and conventional synthesis of new 3-(4-chloro-2-hydroxyphenyl)-2-(substituted) thiazolidin-4-one as antimicrobial agents” (Bioorg Med Chem Lett, 2014).
≈ marks a conversion by molar mass, not a printed value. Structures can show the parent of a compound that is named as a salt.

What was measured:
Aspergillus flavus [1] = experiment: Antimicrobial activity against Aspergillus flavus NCIM-539 after 20 hrs by two fold serial macrodilution technique; format: functional; conditions: NCIM-539, 20 h
Salmonella typhimurium [2] = experiment: Antimicrobial activity against […] after 20 hrs by two fold serial macrodilution technique; format: functional, Salmonella enterica subsp. enterica serovar Typhimurium; conditions: Salmonella enterica
Method in brief: (§1)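 Serial macrodilution in 96-well microtiter plates. Compounds were dissolved in saline (0.8% NaCl) containing 5% DMSO, and strains were incubated with a range of concentrations for 20 h at 37 °C on a rotary shaker (160 rpm). MIC was the lowest concentration without growth. Runs were in triplicate, with the mean taken. The negative control was 5% DMSO.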

Staphylococcus aureus [3] = experiment: Bactericidal activity against Staphylococcus aureus NCIM-2901 after 72 hrs by two fold serial macrodilution technique; format: functional; conditions: NCIM-2901, 72 h
Method in brief: (§2)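 Serial subcultivation followed 72 h of exposure to compounds dissolved in saline containing 5% DMSO. MBC/MFC was the lowest concentration with no visible growth, taken as 99.5% killing of the original inoculum. Runs were in triplicate, with the mean reading used.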

Aspergillus niger [4] = experiment: Antimicrobial activity against Aspergillus niger NCIM-1196 after 20 hrs by two fold serial macrodilution technique; format: functional; conditions: NCIM-1196, 20 h
Escherichia coli [5] = experiment: Antimicrobial activity against Escherichia coli NCIM-2256 after 20 hrs by two fold serial macrodilution technique; format: functional; conditions: NCIM-2256, 20 h; method in brief: as §1
Candida albicans [6] = experiment: Antimicrobial activity against Candida albicans NCIM-3471 after 20 hrs by two fold serial macrodilution technique; format: functional; conditions: NCIM-3471, 20 h
Salmonella typhimurium [7] = experiment: Bactericidal activity against […] after 72 hrs by two fold serial macrodilution technique; format: functional, Salmonella enterica subsp. enterica serovar Typhimurium; conditions: Salmonella enterica; method in brief: as §2
Staphylococcus aureus [8] = experiment: Antimicrobial activity against Staphylococcus aureus NCIM-2901 after 20 hrs by two fold serial macrodilution technique; format: functional; conditions: NCIM-2901, 20 h; method in brief: as §1
Cryptococcus neoformans [9] = experiment: Fungicidal activity against Cryptococcus neoformans NCIM-3378 after 48 to 72 hrs by two fold serial macrodilution technique; format: functional; method in brief: as §2
Bacillus subtilis [10] = experiment: Antimicrobial activity against Bacillus subtilis NCIM-2063 after 20 hrs by two fold serial macrodilution technique; format: functional; conditions: NCIM-2063, 20 h; method in brief: as §1
HeLa = experiment: Cytotoxicity against human HeLa cells by SRB method; format: cell-based
Method in brief: (§3)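 SRB colorimetric growth assay. IC50, in µM, was the concentration inhibiting cell growth by 50% relative to untreated control cells. Runs were in triplicate in three independent experiments, with means reported. The positive control was doxorubicin.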

Aspergillus flavus [11] = experiment: Fungicidal activity against Aspergillus flavus NCIM-539 after 48 to 72 hrs by two fold serial macrodilution technique; format: functional; method in brief: as §2
Bacillus subtilis [12] = experiment: Bactericidal activity against Bacillus subtilis NCIM-2063 after 72 hrs by two fold serial macrodilution technique; format: functional; conditions: NCIM-2063, 72 h; method in brief: as §2
MCF7 = experiment: Cytotoxicity against human MCF7 cells by SRB method; format: cell-based; method in brief: as §3
Aspergillus niger [13] = experiment: Fungicidal activity against Aspergillus niger NCIM-1196 after 48 to 72 hrs by two fold serial macrodilution technique; format: functional; method in brief: as §2
Cryptococcus neoformans [14] = experiment: Antimicrobial activity against Cryptococcus neoformans NCIM-3378 after 20 hrs by two fold serial macrodilution technique; format: functional; conditions: NCIM-3378, 20 h
Candida albicans [15] = experiment: Fungicidal activity against Candida albicans NCIM-3471 after 48 to 72 hrs by two fold serial macrodilution technique; format: functional; method in brief: as §2
Escherichia coli [16] = experiment: Bactericidal activity against Escherichia coli NCIM-2256 after 72 hrs by two fold serial macrodilution technique; format: functional; conditions: NCIM-2256, 72 h; method in brief: as §2

O=C1CSC(c2cccs2)N1c1ccc(Cl)cc1O (stereo not given)
MIC (Aspergillus flavus [1]): 25 µg/mL (≈ 80.2 µM)
MIC (Salmonella typhimurium [2]): 70 µg/mL (≈ 224 µM)
MBC (Staphylococcus aureus [3]): 150 µg/mL (≈ 481 µM)
MIC (Aspergillus niger [4]): 70 µg/mL (≈ 224 µM)
MIC (Escherichia coli [5]): 85 µg/mL (≈ 273 µM)
MIC (Candida albicans [6]): 100 µg/mL (≈ 321 µM)
MBC (Salmonella typhimurium [7]): 155 µg/mL (≈ 497 µM)
MIC (Staphylococcus aureus [8]): 60 µg/mL (≈ 192 µM)
MFC (Cryptococcus neoformans [9]): 160 µg/mL (≈ 513 µM)
MIC (Bacillus subtilis [10]): 35 µg/mL (≈ 112 µM)
IC50 (HeLa): 66.6 µM
MFC (Aspergillus flavus [11]): 45 µg/mL (≈ 144 µM)
MBC (Bacillus subtilis [12]): 55 µg/mL (≈ 176 µM)
IC50 (MCF7): 64.9 µM
MFC (Aspergillus niger [13]): 155 µg/mL (≈ 497 µM)
MIC (Cryptococcus neoformans [14]): 95 µg/mL (≈ 305 µM)
MFC (Candida albicans [15]): 160 µg/mL (≈ 513 µM)
MBC (Escherichia coli [16]): 160 µg/mL (≈ 513 µM)

O=C1CSC(c2ccccn2)N1c1ccc(Cl)cc1O (stereo not given)
MIC (Aspergillus flavus [1]): 100 µg/mL (≈ 326 µM)
MIC (Salmonella typhimurium [2]): 85 µg/mL (≈ 277 µM)
MBC (Staphylococcus aureus [3]): 155 µg/mL (≈ 505 µM)
MIC (Aspergillus niger [4]): 80 µg/mL (≈ 261 µM)
MIC (Escherichia coli [5]): 90 µg/mL (≈ 293 µM)
MIC (Candida albicans [6]): 55 µg/mL (≈ 179 µM)
MBC (Salmonella typhimurium [7]): 150 µg/mL (≈ 489 µM)
MIC (Staphylococcus aureus [8]): 60 µg/mL (≈ 196 µM)
MFC (Cryptococcus neoformans [9]): 150 µg/mL (≈ 489 µM)
MIC (Bacillus subtilis [10]): 85 µg/mL (≈ 277 µM)
IC50 (HeLa): 87.2 µM
MFC (Aspergillus flavus [11]): 165 µg/mL (≈ 538 µM)
MBC (Bacillus subtilis [12]): 165 µg/mL (≈ 538 µM)
IC50 (MCF7): 88.7 µM
MFC (Aspergillus niger [13]): 155 µg/mL (≈ 505 µM)
MIC (Cryptococcus neoformans [14]): 75 µg/mL (≈ 244 µM)
MFC (Candida albicans [15]): 155 µg/mL (≈ 505 µM)
MBC (Escherichia coli [16]): 165 µg/mL (≈ 538 µM)

O=C1CSC(c2ccc(O)cc2)N1c1ccc(Cl)cc1O (stereo not given)
MIC (Aspergillus flavus [1]): 20 µg/mL (≈ 62.2 µM)
MIC (Salmonella typhimurium [2]): 25 µg/mL (≈ 77.7 µM)
MBC (Staphylococcus aureus [3]): 20 µg/mL (≈ 62.2 µM)
MIC (Aspergillus niger [4]): 55 µg/mL (≈ 171 µM)
MIC (Escherichia coli [5]): 20 µg/mL (≈ 62.2 µM)
MIC (Candida albicans [6]): 25 µg/mL (≈ 77.7 µM)
MBC (Salmonella typhimurium [7]): 45 µg/mL (≈ 140 µM)
MIC (Staphylococcus aureus [8]): 6 µg/mL (≈ 18.6 µM)
MIC (Bacillus subtilis [10]): 15 µg/mL (≈ 46.6 µM)
IC50 (HeLa): 63.8 µM
MFC (Aspergillus flavus [11]): 35 µg/mL (≈ 109 µM)
MBC (Bacillus subtilis [12]): 25 µg/mL (≈ 77.7 µM)
IC50 (MCF7): 59.4 µM
MFC (Aspergillus niger [13]): 115 µg/mL (≈ 357 µM)
MIC (Cryptococcus neoformans [14]): 60 µg/mL (≈ 186 µM)
MFC (Candida albicans [15]): 40 µg/mL (≈ 124 µM)
MBC (Escherichia coli [16]): 35 µg/mL (≈ 109 µM)

Cc1ncsc1C1SCC(=O)N1c1ccc(Cl)cc1O (stereo not given)
MIC (Aspergillus flavus [1]): 3 µg/mL (≈ 9.18 µM)
MIC (Salmonella typhimurium [2]): 20 µg/mL (≈ 61.2 µM)
MBC (Staphylococcus aureus [3]): 20 µg/mL (≈ 61.2 µM)
MIC (Aspergillus niger [4]): 80 µg/mL (≈ 245 µM)
MIC (Escherichia coli [5]): 15 µg/mL (≈ 45.9 µM)
MIC (Candida albicans [6]): 30 µg/mL (≈ 91.8 µM)
MBC (Salmonella typhimurium [7]): 40 µg/mL (≈ 122 µM)
MIC (Staphylococcus aureus [8]): 15 µg/mL (≈ 45.9 µM)
MIC (Bacillus subtilis [10]): 30 µg/mL (≈ 91.8 µM)
IC50 (HeLa): 78.5 µM
MFC (Aspergillus flavus [11]): 20 µg/mL (≈ 61.2 µM)
MBC (Bacillus subtilis [12]): 55 µg/mL (≈ 168 µM)
IC50 (MCF7): 75.7 µM
MFC (Aspergillus niger [13]): 135 µg/mL (≈ 413 µM)
MIC (Cryptococcus neoformans [14]): 55 µg/mL (≈ 168 µM)
MFC (Candida albicans [15]): 45 µg/mL (≈ 138 µM)
MBC (Escherichia coli [16]): 20 µg/mL (≈ 61.2 µM)

N#Cc1ccc(C2SCC(=O)N2c2ccc(Cl)cc2O)cc1 (stereo not given)
MIC (Aspergillus flavus [1]): 60 µg/mL (≈ 181 µM)
MIC (Salmonella typhimurium [2]): 55 µg/mL (≈ 166 µM)
MBC (Staphylococcus aureus [3]): 145 µg/mL (≈ 438 µM)
MIC (Aspergillus niger [4]): 100 µg/mL (≈ 302 µM)
MIC (Escherichia coli [5]): 90 µg/mL (≈ 272 µM)
MIC (Candida albicans [6]): 90 µg/mL (≈ 272 µM)
MBC (Salmonella typhimurium [7]): 115 µg/mL (≈ 348 µM)
MIC (Staphylococcus aureus [8]): 35 µg/mL (≈ 106 µM)
MIC (Bacillus subtilis [10]): 100 µg/mL (≈ 302 µM)
IC50 (HeLa): 83.2 µM
MFC (Aspergillus flavus [11]): 115 µg/mL (≈ 348 µM)
MBC (Bacillus subtilis [12]): 140 µg/mL (≈ 423 µM)
IC50 (MCF7): 81.2 µM
MFC (Aspergillus niger [13]): 145 µg/mL (≈ 438 µM)
MIC (Cryptococcus neoformans [14]): 85 µg/mL (≈ 257 µM)
MFC (Candida albicans [15]): 140 µg/mL (≈ 423 µM)
MBC (Escherichia coli [16]): 120 µg/mL (≈ 363 µM)

CC1(C)S[C@@H]2[C@H](NC(=O)[C@H](N)c3ccccc3)C(=O)N2[C@H]1C(=O)O [AMPICILLIN]
MIC (Salmonella typhimurium [2]): 12.5 µg/mL (≈ 35.8 µM)
MBC (Staphylococcus aureus [3]): 17.5 µg/mL (≈ 50.1 µM)
MIC (Escherichia coli [5]): 12.5 µg/mL (≈ 35.8 µM)
MBC (Salmonella typhimurium [7]): 17.5 µg/mL (≈ 50.1 µM)
MIC (Staphylococcus aureus [8]): 12.5 µg/mL (≈ 35.8 µM)
MIC (Bacillus subtilis [10]): 12.5 µg/mL (≈ 35.8 µM)
MBC (Bacillus subtilis [12]): 17.5 µg/mL (≈ 50.1 µM)
MBC (Escherichia coli [16]): 17.5 µg/mL (≈ 50.1 µM)

O=C(O)c1cn(C2CC2)c2cc(N3CCNCC3)c(F)cc2c1=O [CIPROFLOXACIN]
MIC (Salmonella typhimurium [2]): 7.5 µg/mL (≈ 22.6 µM)
MBC (Staphylococcus aureus [3]): 13 µg/mL (≈ 39.2 µM)
MIC (Escherichia coli [5]): 7.5 µg/mL (≈ 22.6 µM)
MBC (Salmonella typhimurium [7]): 8 µg/mL (≈ 24.1 µM)
MIC (Bacillus subtilis [10]): 6.25 µg/mL (≈ 18.9 µM)
MBC (Bacillus subtilis [12]): 13 µg/mL (≈ 39.2 µM)
MBC (Escherichia coli [16]): 8 µg/mL (≈ 24.1 µM)

COc1cccc2c1C(=O)c1c(O)c3c(c(O)c1C2=O)C[C@@](O)(C(=O)CO)C[C@@H]3O[C@H]1C[C@H](N)[C@H](O)[C@H](C)O1 [DOXORUBICIN HYDROCHLORIDE]
IC50 (HeLa): < 0.1 µM
IC50 (MCF7): < 0.1 µM

OC(Cn1cncn1)(Cn1cncn1)c1ccc(F)cc1F [FLUCONAZOLE]
MIC (Aspergillus flavus [1]): 6.25 µg/mL (≈ 20.4 µM)
MIC (Aspergillus niger [4]): 6.25 µg/mL (≈ 20.4 µM)
MIC (Candida albicans [6]): 10 µg/mL (≈ 32.7 µM)
MFC (Cryptococcus neoformans [9]): 16.5 µg/mL (≈ 53.9 µM)
MFC (Aspergillus flavus [11]): 16.5 µg/mL (≈ 53.9 µM)
MFC (Aspergillus niger [13]): 16.5 µg/mL (≈ 53.9 µM)
MIC (Cryptococcus neoformans [14]): 6.25 µg/mL (≈ 20.4 µM)
MFC (Candida albicans [15]): 22.5 µg/mL (≈ 73.5 µM)

Clc1ccc(COC(Cn2ccnc2)c2ccc(Cl)cc2Cl)c(Cl)c1 (stereo not given) [MICONAZOLE]
MIC (Aspergillus flavus [1]): 3.25 µg/mL (≈ 7.81 µM)
MIC (Aspergillus niger [4]): 3.25 µg/mL (≈ 7.81 µM)
MIC (Candida albicans [6]): 3.25 µg/mL (≈ 7.81 µM)
MFC (Cryptococcus neoformans [9]): 12.5 µg/mL (≈ 30 µM)
MFC (Aspergillus flavus [11]): 12.5 µg/mL (≈ 30 µM)
MFC (Aspergillus niger [13]): 12.5 µg/mL (≈ 30 µM)
MIC (Cryptococcus neoformans [14]): 3.25 µg/mL (≈ 7.81 µM)
MFC (Candida albicans [15]): 12.5 µg/mL (≈ 30 µM)
